Values after ≈ are worked out from the molar mass of the structure shown.

The text below walks through data of ChEMBL document CHEMBL3792364, “Identification and biological activity of 6-alkyl-substituted 3-methyl-pyridine-2-carbonyl amino dimethyl-benzoic acid EP4 antagonists” (Bioorg Med Chem Lett, 2016).

For series [1], the target named is T1, Prostaglandin E2 receptor EP4 subtype (Homo sapiens, UniProt P35408). Briefly: Antagonist activity against EP4 in human whole blood assessed as reversal of PGE2-mediated suppression of LPS-induced TNF-alpha production preincubated for 30 mins followed by LPS stimulation measured after 20 to 24 hrs by enzyme immunoassay. The series is classed as tissue-based. Summed up: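 Pooled blood from donors free of NSAIDs or celecoxib for 48 h and of glucocorticoids for 2 weeks. Blood pretreated 30 min at 37 °C, 5% CO2 with compound in DMSO (7-point curve, triplicate). LPS […] ± 10 nM PGE2 (final) added, then incubated 20–24 h. Plasma TNFα read at A450-A650. IC50 from sigmoidal nonlinear fit; geometric mean of independent runs.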
T1 sequence (P35408 whole entry): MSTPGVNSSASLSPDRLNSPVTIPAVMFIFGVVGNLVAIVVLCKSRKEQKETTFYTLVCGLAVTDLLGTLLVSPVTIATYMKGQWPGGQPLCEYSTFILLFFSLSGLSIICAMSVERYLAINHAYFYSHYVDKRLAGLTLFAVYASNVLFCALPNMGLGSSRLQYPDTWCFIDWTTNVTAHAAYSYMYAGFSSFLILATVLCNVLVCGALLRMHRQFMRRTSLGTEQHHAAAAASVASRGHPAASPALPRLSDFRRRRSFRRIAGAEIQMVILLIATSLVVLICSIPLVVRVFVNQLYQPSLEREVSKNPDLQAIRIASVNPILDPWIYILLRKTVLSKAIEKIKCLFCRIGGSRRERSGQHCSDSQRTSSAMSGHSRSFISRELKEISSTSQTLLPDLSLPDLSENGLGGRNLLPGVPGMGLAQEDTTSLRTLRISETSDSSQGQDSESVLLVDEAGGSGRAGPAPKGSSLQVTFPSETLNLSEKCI

Series [2] concerns the target T1, Prostaglandin E2 receptor EP4 subtype. As to the kind of experiment: Antagonist activity against human EP4 expressed in HEK293 cells assessed as inhibition of PGE2-stimulated production of cAMP incubated for 20 mins by HTRF assay. The series is classed as functional, cell-based. In general terms: In TR-FRET formats the signal depends on donor and acceptor labels being close together.

Series [3] can be described thus: Aqueous solubility of compound at pH 6 at 2 mM after 20 hrs by HPLC. In kind it is physicochemical. The note with it: aqueous medium. In a few lines:
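Samples in DMSO dried 12 h, then redissolved at pH 6 at a 2 mM target concentration. Stirred 20 h, filtered through 0.7 µm GF filter. Filtrate concentration measured by HPLC against a DMSO standard curve.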

Consider `Cc1ccc(N2CCC(C)(O)CC2)nc1C(=O)Nc1c(C)cc(C(=O)O)cc1C`, for which the figures for the IC50 in series [1] and in series [2] were 3600 nM and 39.8 nM, respectively. In series [3], the concentration in solution (solubility at 20 h, 2000 µM) came to 817 µg/mL (≈ 2060 µM).

As usually defined, the IC50 is the point on the concentration scale where inhibition reaches its midpoint. A word on the solubility: it is how much of the substance goes into solution per volume. A lower solubility goes with a poorly soluble substance.
